Test results as given in ChEMBL document CHEMBL4808228, “Synthesis of novel 1,2,4-trioxanes and antimalarial evaluation against multidrug-resistant Plasmodium yoelii nigeriensis” (2021).

Experiments:
Type in all cases: functional
Plasmodium yoelii [1] = experiment: Antimalarial activity against multidrug-resistant Plasmodium yoelii infected in Swiss mouse assessed as animal survival at 48 mg/kg, im for 4 days and measured for 28 days; conditions: 672 h, time 28 day
Outline: (§1)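 Intramuscular dosing of groups of five Swiss mice (25 ± 1 g) infected on day 0 with 1 X 10⁶ parasitized RBC, on days 0–3 in two divided daily doses. Parasitaemia came from thin blood smears over days 4–28. Animals without patent infection till day 28 were recorded as cured. The strain is resistant to chloroquine, mefloquine and halofantrine.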

Plasmodium yoelii [2] = experiment: Antimalarial activity against multidrug-resistant Plasmodium yoelii infected in Swiss mouse assessed as inhibition of parasitemia at 48 mg/kg, im for 4 days measured on day 4 relative to control; conditions: 96 h, time 4 day
Outline: (§2)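 In this im regimen, mice (Swiss, 25 ± 1 g; n = 5 per dose) received 1 X 10⁶ parasitized RBC on day 0 and were treated on days 0–3 in two divided daily doses. Parasitaemia on day 4 was read from thin blood smears, and suppression = [(C−T)/C] × 100 relative to the control group. Full suppression meant none seen in 50 oil immersion fields.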

Plasmodium yoelii [3] = experiment: Antimalarial activity against multidrug-resistant Plasmodium yoelii infected in Swiss mouse assessed as inhibition of parasitemia at 48 mg/kg, po for 4 days measured on day 4 relative to control; conditions: 96 h, time 4 day
Outline: (§3)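 Swiss mice (25 ± 1 g), five per dose, were infected with 1 X 10⁶ parasitized RBC on day 0. Dosing was oral on days 0–3, twice daily, in groundnut oil (0.1 ml per dose). Day-4 thin-smear parasitaemia gave % suppression = [(C−T)/C] × 100 versus the control group. 100% meant no parasites in 50 oil immersion fields.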

Plasmodium yoelii [4] = experiment: Antimalarial activity against multidrug-resistant Plasmodium yoelii infected in Swiss mouse assessed as animal survival at 48 mg/kg, po for 4 days and measured for 28 days; conditions: 672 h, time 28 day
Outline: (§4)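 Swiss mice (25 ± 1 g) were inoculated with 1 X 10⁶ parasitized RBC on day 0. Groups of five were dosed orally on days 0–3 in two divided daily doses, in groundnut oil, 0.1 ml per dose. Thin blood smears were read on days 4–28, and mice without patent infection by day 28 counted as cured. β-Arteether was the positive control.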

Plasmodium yoelii [5] = experiment: Antimalarial activity against multidrug-resistant Plasmodium yoelii infected in Swiss mouse assessed as animal survival at 24 mg/kg, im for 4 days and measured for 28 days; conditions: 672 h, time 28 day; outline: as §1
Plasmodium yoelii [6] = experiment: Antimalarial activity against multidrug-resistant Plasmodium yoelii infected in Swiss mouse assessed as animal survival at 24 mg/kg, po for 4 days and measured for 28 days; conditions: 672 h, time 28 day; outline: as §4
Plasmodium yoelii [7] = experiment: Antimalarial activity against multidrug-resistant Plasmodium yoelii infected in Swiss mouse assessed as inhibition of parasitemia at 48 mg/kg, im for 4 days measured on day 4 relative to po dosed artemisinin; conditions: time 4 day
Plasmodium yoelii [8] = experiment: Antimalarial activity against multidrug-resistant Plasmodium yoelii infected in Swiss mouse assessed as inhibition of parasitemia at 24 mg/kg, po for 4 days measured on day 4 relative to control; conditions: 96 h, time 4 day; outline: as §3
Plasmodium yoelii [9] = experiment: Antimalarial activity against multidrug-resistant Plasmodium yoelii infected in Swiss mouse assessed as inhibition of parasitemia at 48 mg/kg, po for 4 days measured on day 4 relative to po dosed artemisinin; conditions: time 4 day
Plasmodium yoelii [10] = experiment: Antimalarial activity against multidrug-resistant Plasmodium yoelii infected in Swiss mouse assessed as inhibition of parasitemia at 24 mg/kg, im for 4 days measured on day 4 relative to control; conditions: 96 h, time 4 day; outline: as §2
Plasmodium yoelii [11] = experiment: Antimalarial activity against multidrug-resistant Plasmodium yoelii infected in Swiss mouse assessed as animal survival at 96 mg/kg, po for 4 days and measured for 28 days; conditions: 672 h, time 28 day; outline: as §4
Plasmodium yoelii [12] = experiment: Antimalarial activity against multidrug-resistant Plasmodium yoelii infected in Swiss mouse assessed as inhibition of parasitemia at 96 mg/kg, po for 4 days measured on day 4 relative to control; conditions: 96 h, time 4 day; outline: as §3
Plasmodium yoelii [13] = experiment: Antimalarial activity against multidrug-resistant Plasmodium yoelii infected in Swiss mouse assessed as inhibition of parasitemia at 96 mg/kg, im for 4 days measured on day 4 relative to control; conditions: 96 h, time 4 day; outline: as §2
Plasmodium yoelii [14] = experiment: Antimalarial activity against multidrug-resistant Plasmodium yoelii infected in Swiss mouse assessed as animal survival at 96 mg/kg, im for 4 days and measured for 28 days; conditions: 672 h, time 28 day; outline: as §1

SMILES | survival at 48 mg/kg (Plasmodium yoelii [1]) [%] | inhibition in vivo at 48 mg/kg (Plasmodium yoelii [2]) [%] | inhibition in vivo at 48 mg/kg (Plasmodium yoelii [3]) [%] | survival at 48 mg/kg (Plasmodium yoelii [4]) [%] | survival at 96 mg/kg (Plasmodium yoelii [11]) [%] | inhibition in vivo at 96 mg/kg (Plasmodium yoelii [12]) [%] | inhibition in vivo at 96 mg/kg (Plasmodium yoelii [13]) [%] | survival at 96 mg/kg (Plasmodium yoelii [14]) [%] | other results
C=C(c1ccc(Oc2ccc3ccc(OCCOC(=O)CCC(=O)O)cc3c2)cc1)C1COC2(OO1)C1CC3CC(C1)CC2C3 (centres undefined) | 0 | 58.8 | 77.4 | 0 |  |  |  |  | 
C=C(c1ccc(Oc2ccc3ccc(OCCOC(=O)CCC(=O)O)cc3c2)cc1)C1COC2(CCCCC2)OO1 (centres undefined) | 60 | 100 | 100 |  |  |  |  |  | 
C=C(c1ccc(Oc2ccc3ccc(OCCOC(=O)CCC(=O)O)cc3c2)cc1)C1COC2(CCCC2)OO1 (centres undefined) | 100 | 100 | 100 | 100 |  |  |  |  | survival at 24 mg/kg (Plasmodium yoelii [5]): 80%; survival at 24 mg/kg (Plasmodium yoelii [6]): 0%; fold change (FC) (Plasmodium yoelii [7]): 2; inhibition in vivo at 24 mg/kg (Plasmodium yoelii [8]): 100%; fold change (FC) (Plasmodium yoelii [9]): 2; inhibition in vivo at 24 mg/kg (Plasmodium yoelii [10]): 100%
C=C(c1ccc(Oc2ccc3ccc(OCCO)cc3c2)cc1)C1COC2(OO1)C1CC3CC(C1)CC2C3 (centres undefined) | 0 | 51.4 | 83.2 | 0 |  |  |  |  | 
C=C(c1ccc(Oc2ccc(OCCOC(=O)CCC(=O)O)cc2)cc1)C1COC2(CCCCC2)OO1 (centres undefined) |  |  |  |  | 0 | 10 | 28.4 | 0 | 
C=C(c1ccc(Oc2cccc3c(OCCO)cccc23)cc1)C1COC2(CCCC2)OO1 (centres undefined) | 0 | 46.2 | 44.1 | 0 |  |  |  |  | 
C=C(c1ccc(Oc2cccc3c(OCCOC(=O)CCC(=O)O)cccc23)cc1)C1COC2(CCCC2)OO1 (centres undefined) | 0 | 28.3 | 39.4 | 0 |  |  |  |  | 
C=C(c1ccc(Oc2ccc3ccc(OCCO)cc3c2)cc1)C1COC2(CCCCC2)OO1 (centres undefined) | 0 | 71.6 | 83.5 | 0 |  |  |  |  | 
C=C(c1ccc(Oc2cccc3c(OCCOC(=O)CCC(=O)O)cccc23)cc1)C1COC2(OO1)C1CC3CC(C1)CC2C3 (centres undefined) | 0 | 42.2 | 27.5 | 0 |  |  |  |  | 
C=C(c1ccc(Oc2ccc(OCCO)cc2)cc1)C1COC2(CCCCC2)OO1 (centres undefined) |  |  |  |  | 0 | 45.4 | 72.4 | 0 | 
C=C(c1ccc(Oc2ccc(OCCO)cc2)cc1)C1COC2(OO1)C1CC3CC(C1)CC2C3 (centres undefined) |  |  | 85.5 | 0 | 100 | 100 | 100 | 0 | 
C=C(c1ccc(Oc2cccc3c(OCCO)cccc23)cc1)C1COC2(OO1)C1CC3CC(C1)CC2C3 (centres undefined) | 0 | 46.2 | 100 | 40 |  |  |  |  | 
C=C(c1ccc(Oc2ccc(OCCOC(=O)CCC(=O)O)cc2)cc1)C1COC2(OO1)C1CC3CC(C1)CC2C3 (centres undefined) |  |  |  |  | 0 | 35.6 | 100 | 40 | 
C=C(c1ccc(Oc2ccc(OCCO)cc2)cc1)C1COC2(CCCC2)OO1 (centres undefined) |  |  |  |  | 0 | 38.4 | 85.2 | 0 | 
C=C(c1ccc(Oc2cccc3c(OCCO)cccc23)cc1)C1COC2(CCCCC2)OO1 (centres undefined) | 0 | 46.2 | 38.2 | 0 |  |  |  |  | 
C=C(c1ccc(Oc2cccc3c(OCCOC(=O)CCC(=O)O)cccc23)cc1)C1COC2(CCCCC2)OO1 (centres undefined) | 0 | 26.6 | 49.8 | 0 |  |  |  |  | 
C=C(c1ccc(Oc2ccc3ccc(OCCO)cc3c2)cc1)C1COC2(CCCC2)OO1 (centres undefined) | 80 | 100 | 100 | 80 |  |  |  |  | 
C=C(c1ccc(Oc2ccc(OCCOC(=O)CCC(=O)O)cc2)cc1)C1COC2(CCCC2)OO1 (centres undefined) |  |  |  |  | 0 | 44.3 | 77.8 | 0 | 
C[C@@H]1CC[C@H]2[C@@H](C)C(=O)O[C@@H]3O[C@@]4(C)CC[C@@H]1[C@]32OO4 [ARTEMISININ] | 100 | 100 |  |  |  | 100 |  |  | survival at 24 mg/kg (Plasmodium yoelii [5]): 80%; inhibition in vivo at 24 mg/kg (Plasmodium yoelii [10]): 100%
